Measurements reported in ChEMBL document CHEMBL3994594, “Angiogenesis Inhibitors and Anti-Inflammatory Agents from Phoma sp. NTOU4195” (J Nat Prod, 2016).
Activity calls are given as the source filed them. No cut-off for these calls is given here.

Columns and labels:
[1] = Antiangiogenic activity in CD34-positive human EPC assessed as inhibition of tube formation on matrigel after 24 hrs by inverted phase-contrast microscopy; type: functional, cell-based
Procedure, shortened: (§1)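 Human CD34+ EPCs (from PBMCs, MACS bead separation) maintained on 1% gelatin in MV2 medium with 20% FBS. Matrigel polymerized 30 min at 37 °C; 6 × 10^4 cells/well seeded in MV2 with 2% FBS plus compound, 24 h at 37 °C. Tube length measured in three random fields per well, expressed against DMSO control; IC50 derived from this.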

EPC = experiment: Antiangiogenic activity in CD34-positive human EPC assessed as inhibition of tube formation on matrigel at 10 uM after 24 hrs by inverted phase-contrast microscopy; type: functional, cell-based; procedure, shortened: as §1
[2] = Cytotoxicity against CD34-positive human EPC at 20 uM after 24 hrs by LDH release assay; type: cell-based
Procedure, shortened: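 EPCs seeded at 5 × 10^3 cells/well, treated 24 h in MV2 medium with 2% FBS containing compound at 20 μM. LDH release taken as medium LDH activity relative to cell-lysate LDH activity. Mean ± SEM of three independent experiments.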

RAW264.7 [3] = experiment: Antiinflammatory activity in mouse RAW264.7 cells assessed as inhibition of LPS-stimulated nitric oxide production at 100 uM compound treated prior to LPS challenge by Griess assay; type: functional
Procedure, shortened: (§2)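 RAW264.7 grown to confluence (24 h, DMEM 10% FBS), then serum-free DMEM 4 h for quiescence. Compounds added before LPS (200 ng/mL). Nitrite in medium read spectrophotometrically by Griess reaction. Percent inhibition calculated versus vehicle plus LPS; Emax is inhibition at 100 μM, IC50 the concentration giving 50% of Emax; n = 4−6.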

[4] = Cytotoxicity against mouse RAW264.7 cells assessed as cell viability by AlamarBlue assay; type: cell-based; design: concentration or dose not given beside the values; details: read-out: Activity
Procedure, shortened: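 RAW264.7 macrophages exposed to compounds at up to 100 μM under the NO-assay conditions; viability read by AlamarBlue.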

RAW264.7 [5] = experiment: Antiinflammatory activity in mouse RAW264.7 cells assessed as inhibition of LPS-stimulated nitric oxide production compound treated prior to LPS challenge by Griess assay; type: functional, cell-based; procedure, shortened: as §2

Row | SMILES | IC50 [1] [µM] | inhibition (EPC) | Activity [2] | Emax at 100 µM (RAW264.7 [3]) [%] | viability [4] [%] | IC50 (RAW264.7 [5]) [µM]
1 | CO[C@H]1[C@@H](OC(=O)/C=C/[C@H]2O[C@H]2C)CC[C@@]2(CO2)[C@@H]1[C@]1(C)O[C@H]1CC=C(C)C | 17.8 | Active | Non-Toxic | 100 | 98.7 | 8.8
2 | CC/C=C\[C@H](O)[C@H](O)C1=C(C)C(=O)[C@]2(O1)C(=O)N[C@@](OC)(C(=O)c1ccccc1)[C@H]2O | > 20 |  |  | 67.2 | 99.3 | 62.5
3 | CNC(=O)c1cc(Oc2ccc(NC(=O)Nc3ccc(Cl)c(C(F)(F)F)c3)cc2)ccn1 [SORAFENIB] | 3.6 |  |  |  |  | 
4 | CO[C@H]1[C@@H](OC(=O)/C=C/[C@@H](O)[C@H](C)O)CC[C@@]2(CO2)[C@@H]1[C@@]1(C)O[C@H]1CC=C(C)C | 18.4 |  |  | 100 | 97.6 | 20.6
5 | CC/C(O)=C/C=C(\O)C1=C(C)C(=O)[C@@]2(O1)C(=O)N[C@](OC)(C(=O)c1ccccc1)[C@H]2O | 16.7 | Active | Non-Toxic | 63.1 | 97.6 | 57
6 | N=C(NCCC[C@H](N)C(=O)O)N[N+](=O)[O-] [NITROARGININE] |  |  |  | 42.1 | 102 | 144
7 | CO[C@H]1[C@@H](OC(=O)/C=C/[C@H]2O[C@@H]2C)CC[C@@]2(O)CO[C@@](C)(C(O)CC=C(C)C)[C@H]12 (stereo partly drawn) | 16.2 | Active | Non-Toxic | 93.4 | 92.2 | 22.8
8 | N=C(N)NN [PIMAGEDINE] |  |  |  | 83.7 | 99.2 | 24.7
9 | C=C1CC[C@H](OC(=O)/C=C/[C@@H](O)[C@H](C)O)[C@H](OC)[C@H]1[C@@]1(C)O[C@H]1CC=C(C)C | 19.2 | Active | Non-Toxic | 80.8 | 93 | 35.4
10 | CO[C@H]1[C@@H](OC(=O)/C=C/[C@@H](O)[C@H](C)O)CC[C@@](O)(CCl)[C@@H]1[C@]1(C)O[C@H]1CC=C(C)C | 8.1 | Active | Non-Toxic | 87.9 | 99.2 | 19.3
11 | CO[C@H]1[C@@H](OC(=O)/C=C/[C@H]2O[C@H]2C)CC[C@@](O)(CCl)[C@@H]1[C@]1(C)O[C@H]1CC=C(C)C | > 20 |  | Non-Toxic | 100 | 101 | 13.5
12 | CC/C=C\[C@H](O)[C@H](O)C1=C(C)C(=O)[C@]2(O1)C(=O)N[C@@](OC)(C(=O)c1ccccc1)[C@@H]2O [PSEUROTIN A] | > 20 |  |  | 38.8 | 103 | > 100
13 | CC/C=C\[C@H](O)[C@H](O)C1=C(C)C(=O)[C@]2(O1)C(=O)N[C@](OC)(C(=O)c1ccccc1)[C@H]2O | > 20 |  |  | 78.2 | 100 | 40.6
